Here are results for 18 compounds from PubChem BioAssay.

A short description of experiment [1]: S. cerevisiae growth inhibition in permissive medium (OD615), pilot counter-assay for S. cerevisiae lifespan shortening project, permissive growth control (AID 705). The following applies: OD615, 24 h, at 10 µM, active compounds read high. In outline:
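System: Engineered DeaD yeast | Buffer or medium: SC raffinose/galactose permissive medium | Incubation: Cells pre-grown 4 h, then 24 h compound exposure, 30 °C humidified | Measured by: Absorbance (optical density) at 615 nm | Read-out: Reduction in yeast growth (OD615)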

A short description of experiment [2]: S. cerevisiae growth inhibition in restrictive medium, OD615, pilot screen, restrictive growth control, yeast lifespan reduction project (AID 706;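 active = growth inhibition above a set limit, 3 SD over mean compound inhibition, in both replicates, cut at about 43% in these data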;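 note: modified DeaD lifespan yeast strain shifted to restrictive glucose medium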). The following applies: OD615, 48 h, at 10 µM, active compounds read high. In outline: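 Material: modified S. cerevisiae; Medium: glucose-based CSMM-D restrictive medium; Compound dosing: one concentration, 10 µM final, 0.25% DMSO; Incubation: 48 h compound exposure at 30 °C; Measured by: OD615.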

Experiment [3] in a line: doxorubicin toxicity protection in MRP-1 cells – H69AR cells, CellTiter-Glo, duplicate, MRP-1 activator project, pilot screen (AID 807;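 active = viability increase at or above a cutoff of the median across tested compounds plus 3 SD, cut at about 8.5% in these data, passing the limit was not always enough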;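 note: compound pretreatment 18-22 h then 72 h combined with doxorubicin; 0% = doxorubicin alone and 100% = vehicle without doxorubicin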). The note with it: H69AR viability with doxorubicin, CellTiter-Glo luminescence; at 10 µM; active compounds read high. For orientation: In ATP-based viability assays light output follows the ATP content of the culture.
Experiment [4] can be described thus: viability of HCT116 without oncogenic beta-catenin – human colon tumor cells, pilot screen (AID 823;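 active = cell viability at or below a set limit in both duplicate runs, the limit being the all-compound median minus 4 SD, cut at about 23% in these data, passing the limit was not always enough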;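 note: 0% = wells killed by 20 µM Hyamine and 100% = untreated DMSO cell wells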). The note with it: HCT116 beta-catenin knockout viability, CellTiter-Glo, 60 h; at 10 µM; active compounds read low.
A short description of experiment [5]: viability of PTEN-null HCT116 cells – cell-based, HCT116 clonal line, CellTiter-Glo, pilot screen (AID 824;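 active = viability at or below 27.92% in each of two runs, the all-compound median minus 4 SD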;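 note: 0% = 20 µM Hyamine control and 100% = vehicle cell control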). The note with it: HCT116 PTEN-deleted viability, 60 h, at 10 µM, active compounds read low.
Experiment [6] in a line: RAM pathway blockade in budding yeast – dse1pr::URA3 reporter, 5-FOA selection, pilot screen (AID 869;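 active = inhibition over a set limit, the all-compound mean plus 3 SD, in both replicate runs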;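 note: 0% = DMSO wells with no growth and 100% = 10 µM 1-NA-PP1 with full growth; RAM network block rescues cells from 5-FOA so hits raise OD615 growth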). The following applies: S. cerevisiae dse1pr::URA3 5-FOA growth, OD615, 2 d; at 10 µM; active compounds read high; strain carries analog-sensitive mutant Cbk1 kinase.
Experiment [7] in a line: RAM signaling pathway blockade in yeast – S. cerevisiae, Pdr1DBD-CYC8 efflux-inhibited sensitized strain, primary screen (AID 1298;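 active = RAM network inhibition above 8.4% in each of two replicates, 3 SD over the compound average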;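 note: 0% = DMSO untreated cells without growth and 100% = 10 µM 1-NA-PP1 full growth; higher means more yeast growth rescued from 5-FOA killing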). The note with it: S. cerevisiae cbk1-as DSE1-URA3 strain, 5-FOA growth OD615, 2 d; at 50 µM; active compounds read high.

Unmarked numbers belong to inactive results. Inconclusive results are not listed. Active and inactive are the calls of the source.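 Rule for the calls, unless noted: active = growth inhibition above 25% in both replicates, a cutoff set 3 SD above the mean; inconclusive = above 25% in only one replicate; inactive = the rest.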

Take `CCOCC(=O)NCc1ccc2c(c1)cc(C)n2C`: the growth inhibition in experiment [1] is -13.8%; in experiment [2] it was -14%. The viability increase in experiment [3] is -1.45%. Also, the viability (in general, a read-out of living cells in per cent, often relative to untreated cells) in experiment [4] is 103%; in experiment [5] it was 97.3%. For the same compound, the inhibition (commonly the change of the read-out against control, counted positive when it falls) in experiment [6] was 0.65%. For the same compound, the RAM network inhibition in experiment [7] is 0.21%.
`CCn1c(-c2cc(OC)ccc2OC)csc1=Nc1c(C)n(C)n(-c2ccccc2)c1=O`: the growth inhibition in experiment [1] was -11.1%; in experiment [2] it was -22.9%. Further, in experiment [3], the viability increase was 0.28%. In addition, the viability in experiment [4] was 93.8%; in experiment [5], 92.5%. Further, the inhibition in experiment [6] was 1.58%. Further, the RAM network inhibition in experiment [7] was 4.62%.
For the compound `Cc1cc(Nc2cccc(C)c2C)n2ncnc2n1`, the figures for the growth inhibition in experiment [1] and in experiment [2] were -5.19% and -1.32%, respectively. Moreover, in experiment [3], the viability increase is -0.81%. Further, the viability in experiment [4] is 95.1%; in experiment [5], 94.3%. In addition, the inhibition in experiment [6] was -0.155%. The RAM network inhibition in experiment [7] was -1.31%.
Take `COC(=O)Cn1c(CN2CCN(c3ccc(F)cc3)CC2)nc2c1c(=O)n(C)c(=O)n2C`: the figures for the growth inhibition in experiment [1] and in experiment [2] were -1.31% and -4.9%, respectively. Besides, the viability increase in experiment [3] is -0.86%. Also, the viability was 85.1% in experiment [4] and 86.2% in experiment [5]. Moreover, the inhibition in experiment [6] was 2.88%. In addition, the RAM network inhibition in experiment [7] was 1.93%.
On to `O=C(c1cccc(S(=O)(=O)N2CCOCC2)c1)N1CCOCC1`, for which the growth inhibition in experiment [1] was -3.56%; in experiment [2], -5.11%. Moreover, the viability increase in experiment [3] is -0.71%. In addition, the viability in experiment [4] is 101%; in experiment [5], 97.9%. Also, the inhibition in experiment [6] is 0.835%. For the same compound, the RAM network inhibition in experiment [7] is 1.18%.
Turning to `OCCN1CCN(Cc2cccc(Oc3ccc(Cl)cc3)c2)CC1`, the growth inhibition was -4.24% in experiment [1] and -1.81% in experiment [2]. In experiment [3], the viability increase is -3.74%. The figures for the viability in experiment [4] and in experiment [5] were 63.2% and 73.1%, respectively. Besides, the inhibition in experiment [6] is 2.6%. In addition, the RAM network inhibition in experiment [7] is -0.21%.
As to `COc1ccc(C2N(c3cc(Cl)ccc3OC)C(=O)C3CCCN32)cc1OC` (stereo unspecified), the results for the growth inhibition in experiment [1] and in experiment [2] were -8.95% and -8.17%, respectively. Besides, the viability increase in experiment [3] was -1.86%. In addition, the values for the viability in experiment [4] and in experiment [5] were 106% and 95.9%, respectively. In addition, the inhibition in experiment [6] was 1.02%. Also, the RAM network inhibition in experiment [7] is 7.33%.
Regarding `Cc1cc(OCCN2CCCC2)ccc1C(C)C`, the growth inhibition in experiment [1] was -4.67%; in experiment [2], -1.01%. Further, the viability increase in experiment [3] was -1.29%. Further, the viability is 89.1% in experiment [4] and 91.3% in experiment [5]. In experiment [6], the inhibition was 2.1%. For the same compound, the RAM network inhibition in experiment [7] is 8.59%.
On to `C=CCC(=O)OCC(=O)Nc1ccc(Oc2ccccc2)cc1`, for which the growth inhibition is 6.73% in experiment [1] and 5% in experiment [2]. The viability increase in experiment [3] is -5.15%. Besides, the viability in experiment [4] was 94.2%; in experiment [5], 94.1%. For the same compound, the inhibition in experiment [6] is -0.25%. The RAM network inhibition in experiment [7] is -0.31%.
Take `CC1(C)Cc2c(C#N)c(N3CCCC3)nc(-c3ccco3)c2CO1`: the growth inhibition in experiment [1] was -9.34%; in experiment [2] it was -8.21%. In addition, the viability increase in experiment [3] was -5.07%. Further, the viability in experiment [4] was 90.3%; in experiment [5], 85.7%. Besides, the inhibition in experiment [6] is 1.39%. Also, the RAM network inhibition in experiment [7] is -1.01%.
Turning to `Cc1cc(=O)[nH]c(SCc2cc(Cl)ccc2OC(F)F)n1`, the growth inhibition in experiment [1] is -4.67%; in experiment [2], 15.1%. For the same compound, the viability increase in experiment [3] was -1.54%. For the same compound, the viability in experiment [4] is 98.2%; in experiment [5], 92.1%. For the same compound, in experiment [6], the inhibition is 1.62%. Besides, the RAM network inhibition in experiment [7] is 5.32%.
For `COc1ccc(-n2nc3cc(C)c(NC(=O)CC(C)C)cc3n2)cc1`, the growth inhibition in experiment [1] is -7.39%; in experiment [2], -3.86%. For the same compound, in experiment [3], the viability increase is -0.97%. Also, the viability in experiment [4] is 94%; in experiment [5], 92.2%. Further, the inhibition in experiment [6] is 0.405%. Besides, the RAM network inhibition in experiment [7] was 3.76%.
For the compound `CCc1nnc(NC(=O)c2ccc(OC)cc2OC)s1`, the growth inhibition in experiment [1] is 16.6%; in experiment [2] it was 3.21%. In addition, the viability increase in experiment [3] is -1.32%. Besides, the figures for the viability in experiment [4] and in experiment [5] were 109% and 102%, respectively. Besides, the inhibition in experiment [6] is 1.68%. In experiment [7], the RAM network inhibition is 2.76%.
Regarding `CCOC(=O)c1sc(NC(=O)c2ccco2)nc1C`, the growth inhibition in experiment [1] is -9.56%; in experiment [2], -2.94%. In addition, the viability increase in experiment [3] is -1.31%. The viability in experiment [4] is 94.5%; in experiment [5], 91.8%. Moreover, in experiment [6], the inhibition was 1.66%. The RAM network inhibition in experiment [7] is 3.98%.
On to `Cc1cccc(C(=O)Nc2cc(=O)n(C)c(=O)n2C)c1`, for which the growth inhibition in experiment [1] is -14.2%; in experiment [2], -21.9%. Besides, in experiment [3], the viability increase is -0.85%. Further, the viability in experiment [4] is 105%; in experiment [5], 92.4%. The inhibition in experiment [6] is 0.905%. Besides, the RAM network inhibition in experiment [7] was 1.04%.
Turning to `CCOc1ccc(C(F)(F)F)cc1NC(C)=O`, the growth inhibition in experiment [1] was -6.15%; in experiment [2], -9.57%. Also, in experiment [3], the viability increase was -3.24%. Further, the viability was 90.4% in experiment [4] and 90.3% in experiment [5]. Moreover, in experiment [6], the inhibition was 0.62%. For the same compound, the RAM network inhibition in experiment [7] was 3.29%.
On to `Cc1ccc(-c2nn3c(C)nnc3s2)cc1NC(=O)c1ccc(OC(C)C)cc1`, for which the growth inhibition in experiment [1] is 12.3%; in experiment [2], 56% (active). Also, in experiment [3], the viability increase was -4.84%. For the same compound, the viability in experiment [4] is 79.4%; in experiment [5], 68.4%. For the same compound, the inhibition in experiment [6] is 0.855%. Further, in experiment [7], the RAM network inhibition is 7.25%.
In the case of `Cc1c(C(=O)NCCN2CCOCC2)oc2ccc(S(=O)(=O)N3CCCCCC3)cc12`, the growth inhibition was -3.55% in experiment [1] and -1.55% in experiment [2]. The viability increase in experiment [3] is -2.1%. Also, the viability was 86.1% in experiment [4] and 90.6% in experiment [5]. The inhibition in experiment [6] was 1.15%. Moreover, the RAM network inhibition in experiment [7] is -1.39%.
